{"source": "PubChem BioAssay AID623965", "about": "(Broad Institute, 2012)", "note": "Where “and” joins values, the source holds several entries; their conditions need not be identical. Equal entries are not always repeated.", "data": [{"tested_on": "Candida glabrata growth in glycerol medium, OD600, 48 h", "test": "C. glabrata glycerol-medium growth inhibitors tested alone – glycerol carbon source, dry powder, plate reader, set 3, dose response (AID 623965)", "how_it_was_run": "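Assay system: Candida glabrata yeast cells | Technique: Optical density at 600 nm | Times: 48 h at 30 °C, no shaking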", "values": [{"smiles": "CCOC(=O)N1C(=O)C2(CCCCC2)N(c2ccc(Cl)cc2)C1=S", "AC50": "29.7 nM"}, {"smiles": "C/C=C/[C@@H]1[C@H]2C[C@@H](C)CC[C@@H]2C(C)=C[C@H]1C(=O)c1c(O)c(-c2ccc(O)cc2)c[nH]c1=O", "AC50": "2940 nM"}, {"smiles": "CCOC(=O)N1C(=O)C2(CCCCC2)N(c2cccc(C)c2)C1=S", "AC50": "38.6 nM"}, {"smiles": "CCOC(=O)N1C(=O)C2(CCCCC2)N(c2ccc(C#N)cc2)C1=S", "AC50": "39.8 nM"}, {"smiles": "CCOC(=O)N1C(=O)C2(CCCCC2)N(c2ccc(F)cc2)C1=S", "AC50": "11.3 nM"}, {"smiles": "CC1/C=C/C=C\\C=C\\C=C\\C=C\\C=C\\C=C\\C(O[C@H]2OC(C)C(O)C(N)C2O)CC2OC(O)(CC(O)CC(O)C(O)CCC(O)CC(O)CC(=O)OC(C)C(C)C1O)CC(O)C2C(=O)O", "note": "(stereo partly drawn)", "AC50": "1410 nM"}, {"smiles": "CCOC(=O)N1C(=O)C2(CCCCC2)N(c2ccc(C)cc2)C1=S", "AC50": "57.6 nM and 55.3 nM"}, {"smiles": "CCOC(=O)N1C(=O)C2(CCCCC2)N(c2ccccc2)C1=S", "AC50": "33.5 nM"}]}]}
